Experimental data as given in ChEMBL document CHEMBL2390884, “Design, synthesis and antiproliferative activity studies of novel 1,2,3-triazole-dithiocarbamate-urea hybrids” (Eur J Med Chem, 2013).
Activity calls are given as the source filed them. The rule behind the calls is not given here.

Experiments:
[1] = system: MGC-803; assay: Induction of apoptosis in human MGC803 cells at 0.25 to 1 uM after 12 hrs by AnnexinV-FITC/propidium iodide staining-based flow cytometry (reference value: 2.8 %); type: functional
[2] = system: MGC-803; assay: Induction of apoptosis in human MGC803 cells after 12 hrs by AnnexinV-FITC/propidium iodide staining-based flow cytometry; type: functional, cell-based
[3] = system: MGC-803; assay: Induction of apoptosis in human MGC803 cells assessed as nuclear fragmentation at 0.25 to 1 uM after 12 hrs by Hoechst 33258 staining-based fluorescence microscopy; type: functional, cell-based
How it was run: (§1)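 MGC-803 cells seeded at 8×10^3 cells/well, treated 12 h at 0, 0.25, 0.5 or 1.0 µmol/L; cells collected, fixed, stained 20 min with Hoechst 33258, washed with PBS; nuclear shrinkage, chromatin condensation, intense fluorescence and fragmentation scored by fluorescence microscopy.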

[4] = system: MGC-803; assay: Induction of apoptosis in human MGC803 cells assessed as chromatin condensation at 0.25 to 1 uM after 12 hrs by Hoechst 33258 staining-based fluorescence microscopy; type: functional, cell-based; how it was run: as §1
[5] = system: MGC-803; assay: Induction of apoptosis in human MGC803 cells assessed as nuclear shrinkage at 0.25 to 1 uM after 12 hrs by Hoechst 33258 staining-based fluorescence microscopy; type: functional, cell-based; how it was run: as §1
[6] = system: MCF7; assay: Cytotoxicity against human MCF7 cells after 72 hrs by MTT assay; type: functional, cell-based; settings: MCF7, 72 h
[7] = system: SMMC-7721; assay: Cytotoxicity against human SMMC7721 cells after 72 hrs by MTT assay; type: functional, cell-based; settings: SMMC-7721, 72 h
[8] = system: MGC-803; assay: Cytotoxicity against human MGC803 cells after 72 hrs by MTT assay; type: functional, cell-based; settings: MGC-803, 72 h
[9] = system: MGC-803; assay: Cell cycle arrest in human MGC803 cells assessed as reduction in G1 phase accumulation after 12 to 24 hrs by propidium iodide staining-based flow cytometry; type: functional
How it was run: (§2)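 Exponentially growing MGC-803 cells (5×10^5) treated at 0, 0.25, 0.5 or 1.0 µmol/L for 12 or 24 h; cells collected, fixed in ice-cold 70% ethanol, treated with buffer containing RNAse A and 0.1% Triton X-100, stained with PI; DNA content analysed by flow cytometry to give percentages of cells in G1, S and G2/M phases.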

[10] = system: MGC-803; assay: Cell cycle arrest in human MGC803 cells assessed as reduction in S phase accumulation after 12 to 24 hrs by propidium iodide staining-based flow cytometry; type: functional; how it was run: as §2
[11] = system: MGC-803; assay: Cell cycle arrest in human MGC803 cells assessed as reduction in S phase accumulation at 0.25 to 1 uM by propidium iodide staining-based flow cytometry; type: functional; settings: TDE = time-dependent effect; how it was run: as §2
[12] = system: MGC-803; assay: Cell cycle arrest in human MGC803 cells assessed as accumulation at G2/M phase at 0.25 to 1 uM by propidium iodide staining-based flow cytometry; type: functional; settings: TDE = time-dependent effect; how it was run: as §2
[13] = system: MGC-803; assay: Cell cycle arrest in human MGC803 cells assessed as reduction in G1 phase accumulation at 0.25 to 1 uM by propidium iodide staining-based flow cytometry; type: functional; settings: TDE = time-dependent effect; how it was run: as §2
[14] = system: MGC-803; assay: Cell cycle arrest in human MGC803 cells assessed as accumulation at G2/M phase at 1 uM after 24 hrs by propidium iodide staining-based flow cytometry; type: functional; how it was run: as §2
[15] = system: MGC-803; assay: Cell cycle arrest in human MGC803 cells assessed as accumulation at G2/M phase at 0.25 uM after 24 hrs by propidium iodide staining-based flow cytometry; type: functional; how it was run: as §2
[16] = system: MGC-803; assay: Cell cycle arrest in human MGC803 cells assessed as accumulation at G2/M phase at 0.5 uM after 24 hrs by propidium iodide staining-based flow cytometry; type: functional; how it was run: as §2
[17] = system: MGC-803; assay: Cell cycle arrest in human MGC803 cells assessed as accumulation at G2/M phase at 1 uM after 12 hrs by propidium iodide staining-based flow cytometry; type: functional; how it was run: as §2
[18] = system: MGC-803; assay: Cell cycle arrest in human MGC803 cells assessed as accumulation at G2/M phase at 0.5 uM after 12 hrs by propidium iodide staining-based flow cytometry; type: functional; how it was run: as §2
[19] = system: MGC-803; assay: Cell cycle arrest in human MGC803 cells assessed as accumulation at S phase at 1 uM after 24 hrs by propidium iodide staining-based flow cytometry; type: functional; how it was run: as §2
[20] = system: MGC-803; assay: Cell cycle arrest in human MGC803 cells assessed as accumulation at G2/M phase at 0.25 uM after 12 hrs by propidium iodide staining-based flow cytometry; type: functional; how it was run: as §2
[21] = system: MGC-803; assay: Cell cycle arrest in human MGC803 cells assessed as accumulation at S phase at 0.5 uM after 24 hrs by propidium iodide staining-based flow cytometry; type: functional; how it was run: as §2
[22] = system: MGC-803; assay: Cell cycle arrest in human MGC803 cells assessed as accumulation at S phase at 1 uM after 12 hrs by propidium iodide staining-based flow cytometry; type: functional; how it was run: as §2
[23] = system: MGC-803; assay: Cell cycle arrest in human MGC803 cells assessed as accumulation at S phase at 0.5 uM after 12 hrs by propidium iodide staining-based flow cytometry; type: functional; how it was run: as §2
[24] = system: MGC-803; assay: Cell cycle arrest in human MGC803 cells assessed as accumulation at S phase at 0.25 uM after 12 hrs by propidium iodide staining-based flow cytometry; type: functional; how it was run: as §2
[25] = system: MGC-803; assay: Cell cycle arrest in human MGC803 cells assessed as accumulation at G0/G1 phase at 0.5 uM after 24 hrs by propidium iodide staining-based flow cytometry; type: functional; how it was run: as §2
[26] = system: MGC-803; assay: Cell cycle arrest in human MGC803 cells assessed as accumulation at G0/G1 phase at 1 uM after 24 hrs by propidium iodide staining-based flow cytometry; type: functional; how it was run: as §2
[27] = system: MGC-803; assay: Cell cycle arrest in human MGC803 cells assessed as accumulation at G0/G1 phase at 1 uM after 12 hrs by propidium iodide staining-based flow cytometry; type: functional; how it was run: as §2
[28] = system: MGC-803; assay: Cell cycle arrest in human MGC803 cells assessed as accumulation at G0/G1 phase at 0.5 uM after 12 hrs by propidium iodide staining-based flow cytometry; type: functional; how it was run: as §2
[29] = system: MGC-803; assay: Cell cycle arrest in human MGC803 cells assessed as accumulation at G0/G1 phase at 0.25 uM after 12 hrs by propidium iodide staining-based flow cytometry; type: functional; how it was run: as §2
[30] = system: MGC-803; assay: Induction of apoptosis in human MGC803 cells assessed as necrotic cells at 1 uM after 12 hrs by AnnexinV-FITC/propidium iodide staining-based flow cytometry (reference value: 2.4 %); type: functional
[31] = system: MGC-803; assay: Induction of apoptosis in human MGC803 cells assessed as necrotic cells at 0.25 uM after 12 hrs by AnnexinV-FITC/propidium iodide staining-based flow cytometry (reference value: 2.4 %); type: functional
[32] = system: MGC-803; assay: Induction of apoptosis in human MGC803 cells assessed as necrotic cells at 0.5 uM after 12 hrs by AnnexinV-FITC/propidium iodide staining-based flow cytometry (reference value: 2.4 %); type: functional
[33] = system: MGC-803; assay: Induction of apoptosis in human MGC803 cells assessed as late apoptotic cells at 1 uM after 12 hrs by AnnexinV-FITC/propidium iodide staining-based flow cytometry (reference value: 3.0 %); type: functional
[34] = system: MGC-803; assay: Induction of apoptosis in human MGC803 cells assessed as late apoptotic cells at 0.5 uM after 12 hrs by AnnexinV-FITC/propidium iodide staining-based flow cytometry (reference value: 3.0 %); type: functional
[35] = system: MGC-803; assay: Induction of apoptosis in human MGC803 cells assessed as late apoptotic cells at 0.25 uM after 12 hrs by AnnexinV-FITC/propidium iodide staining-based flow cytometry (reference value: 3.0 %); type: functional
[36] = system: MGC-803; assay: Induction of apoptosis in human MGC803 cells assessed as early apoptotic cells at 0.5 uM after 12 hrs by AnnexinV-FITC/propidium iodide staining-based flow cytometry (reference value: 2.8 %); type: functional

CC(C)NC(=O)N1CCN(C(=S)SCc2cn(Cc3ccc(F)cc3)nn2)CC1
Activity [1]: 31.4% | Activity [2]: Dose-dependent effect | Activity [3]: Active | Activity [4]: Active | Activity [5]: Active | IC50 [6]: 1.66 µM | IC50 [7]: 5.97 µM | IC50 [8]: 0.76 µM | Activity [9]: Dose-dependent effect | Activity [10]: Dose-dependent effect | Activity [11]: tde | Activity [12]: tde | Activity [13]: tde | Activity [14]: 79.02% | Activity [15]: 58.94% | Activity [16]: 69.88% | Activity [17]: 68.68% | Activity [18]: 46.86% | Activity [19]: 15.91% | Activity [20]: 20.84% | Activity [21]: 20.57% | Activity [22]: 12.65% | Activity [23]: 32.65% | Activity [24]: 40.91% | Activity [25]: 4.91% | Activity [26]: 2.32% | Activity [27]: 3.62% | Activity [28]: 22.18% | Activity [29]: 37.35% | Activity [30]: 1.2% | Activity [31]: 0.5% | Activity [32]: 0.8% | Activity [33]: 2.4% | Activity [34]: 1.8% | Activity [35]: 2.2% | Activity [36]: 17.2%
